# The list is not random: actives were taken first. Their share in the collection is about 2.3%.
# TRPC6 activator – mouse TRPC6 channel activation; Q61143; AID 2550; hit rate 0.13% among 310,000; HEK293-TRPC6 membrane potential dye fluorescence; stronger effect = higher value; B-score at 10 µM;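 active = B-score of the integrated fluorescence ratio above library mean plus 3 SD, and starting fluorescence ratio within library mean plus 5 SD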;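 note: higher score means more depolarization so channel activation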
# TRPC4 PAM – allosteric potentiators of mouse TRPC4 channel; Q9QUQ5; HEK293 TRPC4beta/mu-opioid, DAMGO EC20, Fluo-4 Ca2+ flux; stronger effect = higher value; AID 2227; hit rate 0.42% among 310,000; B-score at 10 µM;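 active = B-score of calcium response area above 5 SD of library B-scores, with initial fluorescence ratio within 5 SD of library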;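 note: B-score of integrated fluorescence ratio over time as area under calcium response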
# Target sequence (Q9QUQ5 whole entry, looked up): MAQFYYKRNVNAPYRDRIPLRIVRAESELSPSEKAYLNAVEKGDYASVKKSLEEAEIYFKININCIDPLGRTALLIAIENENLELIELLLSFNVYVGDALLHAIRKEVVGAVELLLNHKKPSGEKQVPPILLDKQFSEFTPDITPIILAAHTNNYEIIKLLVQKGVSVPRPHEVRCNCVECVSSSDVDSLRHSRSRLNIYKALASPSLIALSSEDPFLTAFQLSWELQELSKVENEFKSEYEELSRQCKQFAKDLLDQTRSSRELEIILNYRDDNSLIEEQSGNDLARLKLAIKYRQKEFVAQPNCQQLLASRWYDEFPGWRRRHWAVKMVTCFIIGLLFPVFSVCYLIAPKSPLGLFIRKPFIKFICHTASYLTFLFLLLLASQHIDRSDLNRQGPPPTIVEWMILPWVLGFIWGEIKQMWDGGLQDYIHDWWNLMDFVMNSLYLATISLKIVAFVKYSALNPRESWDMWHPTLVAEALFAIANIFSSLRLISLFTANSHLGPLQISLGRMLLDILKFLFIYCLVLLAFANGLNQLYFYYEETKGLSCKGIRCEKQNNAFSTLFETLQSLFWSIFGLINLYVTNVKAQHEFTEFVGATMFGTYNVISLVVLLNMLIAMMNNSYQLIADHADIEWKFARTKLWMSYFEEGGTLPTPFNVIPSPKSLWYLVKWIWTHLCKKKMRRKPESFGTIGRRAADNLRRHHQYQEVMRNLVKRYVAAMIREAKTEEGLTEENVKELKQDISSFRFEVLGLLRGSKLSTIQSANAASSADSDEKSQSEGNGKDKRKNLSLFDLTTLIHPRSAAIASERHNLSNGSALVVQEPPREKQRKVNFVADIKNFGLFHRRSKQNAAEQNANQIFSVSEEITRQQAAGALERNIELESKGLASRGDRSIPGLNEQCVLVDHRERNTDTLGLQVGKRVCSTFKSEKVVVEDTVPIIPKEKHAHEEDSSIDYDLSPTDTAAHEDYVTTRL
# CR mimetic SO – caloric restriction mimetics inhibiting age-related superoxide in yeast | superoxide response (% of plate mean), % at 10 µM | S. cerevisiae aged cells, superoxide DHE fluorescence; stronger effect = lower value | hit rate 0.18% among 330,000 | AID 2690;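 active = superoxide response under a set limit, about three screen SD below normal, cut at about 65% in these data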;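 note: yeast aged for seven days with compound at 30 °C before DHE staining; 100% = average MFI of all compound-treated wells on the plate with controls excluded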
# TRPC6 inhibitor – blocks the mouse TRPC6 cation channel. AID 2553. Q61143. hit rate 1.1% among 310,000. B-score at 10 µM. HEK293-TRPC6, membrane potential dye, ACh-evoked depolarization; stronger effect = lower value;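 active = B-score under library mean minus 3 SD, initial fluorescence not abnormally high, positive integrated signal ratio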;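 note: B-score derived from integrated fluorescence ratio over the kinetic read; more negative B-score means stronger inhibition of depolarization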
# TRPC4 act – activators of mouse TRPC4 channel; Q9QUQ5; HEK293 TRPC4beta/mu-opioid, Fluo4 calcium fluorescence; stronger effect = higher value; B-score at 10 µM; hit rate 0.49% among 310,000; AID 2237;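 active = B-score above 5 SD of library B-scores, and initial fluorescence ratio not above library mean plus 5 SD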;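 note: positive B-score marks a calcium rise read as TRPC4 activation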
#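 Assay system – TRPC4beta and mu-opioid receptor HEK293 stable cells · Measured by – Fluo4 fluorescence, kinetic · Schedule – dye loading 45 min room temperature, 110 s kinetic read · Read-out – B-scored integrated calcium fluorescence ratio · Controls – buffer and maximal DAMGO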
# TRPC4 inh – blocks the mouse TRPC4 cation channel; B-score at 10 µM; hit rate 0.39% among 300,000; HEK293 TRPC4beta/mu-opioid, DAMGO-evoked Fluo4 calcium flux; stronger effect = lower value; Q9QUQ5;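 active = B-score over 3 SD under the library average, no early fluorescence shift, positive overall ratio signal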
#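 Signal: kinetic Fluo4 fluorescence imaging of calcium influx. Material: stable TRPC4beta/mu-opioid receptor HEK293 cells. Probe or stimulus: DAMGO in two steps, submaximal then maximal.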
# TRPC4 sel inh 2 – second selectivity test of TRPC6 inhibitors: effect on mouse TRPC4; shares compounds with TRPC6 inhibitor; HEK293 TRPC4/MOR, membrane potential dye fluorescence; channel activated by saturating DAMGO dose; inhibition, % at 10 µM; hit rate 42% among 920; AID 2776;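 active = compounds whose fluorescence signal differed from control wells by over 3 SD, either direction, in both duplicate plates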
# TRPC4 spec – mouse TRPC4 off-target activity of TRPC6 inhibitors; activity change, negative = inhibition, % at 10 µM; HEK293 TRPC4/mu-opioid, membrane potential fluorescence; hit rate 61% among 920; shares compounds with TRPC6 inhibitor; AID 2777;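 active = rise or fall in signal beyond 3 SD of buffer-only wells in both replicate plates, either sign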;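 note: integrated kinetic ratio of fluorescence range over baseline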
# HEK293 MPD ctr 2-1 – second check of TRPC6 inhibitor effects in parental HEK293 cells; hit rate 31% among 920; parental HEK293 membrane potential dye fluorescence; maximal acetylcholine challenge after compound addition; shares compounds with TRPC6 inhibitor; signal change vs control, % at 10 µM; AID 2779;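 active = membrane potential signal moving either way by over 3 SD of the maximum-effect control, in both duplicate plates, meaning non-specific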
# HEK293 MPD ctr-1 – counter-screen for TRPC6 inhibitors: effect in parental HEK293 cells; shares compounds with TRPC6 inhibitor; parental HEK293 membrane potential dye fluorescence; AID 2780; membrane potential signal change, % at 10 µM; hit rate 60% among 920;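 active = membrane potential signal shifting up or down by more than 3 SD of buffer-only wells, on both duplicate plates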
# HEK293 MPD ctr-2 – checks TRPC6 modulator effects in parental HEK293 cells; shares compounds with TRPC6 inhibitor; membrane potential dye fluorescence; membrane potential signal change, % at 10 µM; hit rate 51% among 2,400; AID 488924;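 active = membrane potential signal moves up or down beyond 5 SD from buffer-only wells, on both duplicate plates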
# HEK293 MPD ctr 2-2 – parental HEK293 nonspecific activity of TRPC6 modulators, second screen. hit rate 14% among 2,400. membrane potential dye fluorescence; after compound, maximal acetylcholine stimulation. inhibition, % at 10 µM. shares compounds with TRPC6 inhibitor;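 active = membrane potential signal drops by more than 5 SD from the mean control signal, in both duplicate plates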;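 note: plate controls were acetylcholine ECmax control wells for no effect and buffer only wells for full effect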
# TRPC4/MOR mod – mouse TRPC4 off-target activity of TRPC6 modulators. percent change from control (negative = decrease, positive = increase), % at 10 µM. shares compounds with TRPC6 inhibitor. HEK293 TRPC4/mu-opioid, membrane potential fluorescence. hit rate 69% among 2,400. AID 488927;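 active = membrane potential signal moved up or down beyond 5 SD of buffer control wells, in both duplicate plates, actives on both sides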;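 note: plate controls were assay buffer wells for no effect and DAMGO maximal-effect wells for full effect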
# TRPC4 ctr inh 2 – second selectivity test of TRPC6 modulators against mouse TRPC4; hit rate 55% among 2,400; inhibition, % at 10 µM; shares compounds with TRPC6 inhibitor; HEK293 TRPC4/mu-opioid, membrane potential dye fluorescence; stimulated with maximal-effect DAMGO;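 active = drop in membrane potential signal beyond 5 SD of the control wells in both duplicate plates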;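 note: TRPC4 counter screen for TRPC6 hits run under conditions tuned for TRPC6 not TRPC4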
# TRPC6 inh conf – confirmation of mouse TRPC6 inhibitors | AID 488960 | hit rate 43% among 3,300 | HEK293-TRPC6, membrane potential dye, ACh-evoked depolarization | inhibition, % at 10 µM | shares compounds with TRPC6 inhibitor;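 active = fluorescence ratio falls more than 5 SD below the full-stimulation control mean, in both duplicate runs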;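 note: integrated fluorescence ratio of peak minus minimum over baseline after agonist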
# TRPC6 act conf – confirmation of mouse TRPC6 activators | shares compounds with TRPC6 inhibitor | HEK293-TRPC6 membrane potential dye fluorescence, FDSS | activation, % at 10 µM | hit rate 11% among 2,800 | AID 488961;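 active = ratio signal rise beyond 5 SD above unstimulated control wells' mean, seen in both duplicate runs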;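 note: plate controls were buffer EC0 wells for no effect and acetylcholine ECmax response for full effect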
# Active calls of the source: *; i = inactive; . = no result given; + = active, no number; ! = not active in a repeat.
SMILES,TRPC6 activator,TRPC4 PAM,CR mimetic SO,TRPC6 inhibitor,TRPC4 act,TRPC4 inh,HEK293 MPD ctr-2,HEK293 MPD ctr 2-2,TRPC4/MOR mod,TRPC4 ctr inh 2,TRPC6 inh conf,TRPC6 act conf,others
Cc1ccc(CNc2ccc3c(c2)ncn3C(C)(C)C)cc1,i,21*,90.4,-6.76*,i,i,.,.,.,.,i,i,TRPC4 sel inh 2=52.0%*;TRPC4 spec=12.1%*;HEK293 MPD ctr 2-1=240.0%*;HEK293 MPD ctr-1=i
CCc1nc2ccc(C)cc2c(C(=O)NC2CCCCC2C)c1C (centres undefined),13.6*,i,95.7,i,i,i,425.5%*,i,102.5%*,31.0%*,i,148.0%*,
CCCOc1ccc(N2C(=O)CC(N(CCc3ccc(OC)cc3)C(=O)/C=C/C(=O)O)C2=O)cc1 (centres undefined),i,i,92.0,-10.1*,i,i,.,.,.,.,i,i,TRPC4 sel inh 2=i;TRPC4 spec=i;HEK293 MPD ctr 2-1=i;HEK293 MPD ctr-1=i
O=C(NCc1ccccc1)c1onc(CSc2ccccn2)c1C(=O)NCc1ccccc1,i,i,109.8,i,i,i,.,.,.,.,.,.,
Cc1cn2c(N)c(C=C3C=C(Cl)C(=O)C(Cl)=C3)c(=O)nc2s1,82.6*,i,.,i,i,i,+,198.5%*,360.5%*,i,i,429.5%*,
Cc1cccc(C)c1OCc1n[nH]c(=S)n1-c1ccccc1,i,i,101.2,i,i,i,.,.,.,.,.,.,
O=C(CNC(=O)c1ccccc1)OC1CCCCC1,i,i,107.2,i,i,i,.,.,.,.,.,.,
Cc1ccc(NC(=O)COc2ccccc2CNC(C)(C)CC(C)(C)C)cc1,14.4*,i,101.3,i,i,i,295.5%*,i,71.0%*,i,i,176.5%*,
O=C(N/N=C/c1sc2ccccc2c1O)c1cccc2ccccc12,22.4*,i,76.7,i,45*,i,834.0%*,+,121.0%*,42.0%*,.,251.0%*,
CCCn1c(=N)c(C(=O)NCC2CCCO2)cc2c(=O)n3cccc(C)c3nc21 (centres undefined),i,i,107.8,i,i,i,.,.,.,.,.,.,
O=C(O)COCc1nc2ccccc2[nH]1,i,i,99.2,i,i,i,.,.,.,.,.,.,
O=C(CSc1nc2ccccc2o1)N1c2ccccc2Sc2ccc(C(F)(F)F)cc21,i,i,102.9,i,i,i,.,.,.,.,.,.,
O=C(NC1CC1)c1c[nH]c2ccc(S(=O)(=O)Nc3cccc(C(F)(F)F)c3)cc2c1=O,i,i,106.3,-5.22*,i,i,i,i,i,i,i,.,
Cc1cccc(-c2nc(NCCCN(C)C)c3ccccc3n2)c1,i,i,98.2,-7.86*,i,i,.,.,.,.,75.8%*,i,TRPC4 sel inh 2=50.5%*;TRPC4 spec=-20.1%*;HEK293 MPD ctr 2-1=i;HEK293 MPD ctr-1=-242.0%*
CCCCc1cc(=O)oc2cc(C)cc(OCC(=O)NCc3ccncc3)c12,i,i,98.1,-7.43*,i,i,i,i,i,i,i,i,
COc1ccccc1NC(=O)CSc1nnnn1-c1ccc(C(=O)O)cc1,i,i,102.0,i,i,i,.,.,.,.,.,.,
Cc1cccn2c(=O)c3cc(C(=O)NCC4CCCO4)c(=N)n(C4CCCC4)c3nc12 (centres undefined),i,i,107.0,-5.77*,i,i,-81.5%*,i,-16.5%*,31.5%*,i,i,
N#Cc1c(NC(=O)C2CC=CCC2C(=O)O)sc2c1CCCCCC2 (centres undefined),i,i,89.3,i,i,i,.,.,.,.,.,.,
CN(C)CCCN1c2ccccc2Sc2ccc(Cl)cc21,i,i,120.4,-5.64*!,i,i,i,i,7.5%*,78.5%*,60.5%*,i,
COc1cccc(-c2nc(N3CCN(C)CC3)c3ccccc3n2)c1O,i,i,95.3,-9.91*,i,i,-217.5%*,i,-44.0%*,71.5%*,51.5%*,i,
COc1nc(Nc2cccc(F)c2)nc(OC)n1,i,i,94.9,i,i,i,.,.,.,.,.,.,
COc1ccc(C(=O)N/N=C/c2sc3ccccc3c2O)cc1,12.1*,i,69.0,i,i,i,+,+,112.5%*,39.5%*,.,197.5%*,
CC(C)CCN1CCN(Cc2nc3ccccc3s2)CC1CCO (centres undefined),i,i,104.0,i,i,i,.,.,.,.,.,.,
COc1ccc(Nc2nc(N)c3ccccc3n2)c(OC)c1,i,i,102.9,-10*,i,-7*,-202.5%*,85.5%*,-41.5%*,92.0%*,90.5%*,i,

# Assay outcomes from PubChem BioAssay.
